# Measurements pooled from the literature.
# Compare with care: the assays were run in different laboratories.
# Target: Serine/threonine-protein kinase TBK1 (TBK1, Homo sapiens, UniProt Q9UHD2)
SMILES,read-out,mode,method,cell line,concentration,quantity,value
O=C(O)c1cc(-c2ccc(C3CCNCC3)cc2)c2ccc(-c3ccc(C(F)(F)F)cc3)cc2c1,cell-free assay,,competition with immobilised ligand,,1 µM,remaining binding,80%
CNC(=O)c1cc(Oc2ccc(NC(=O)Nc3ccc(Cl)c(C(F)(F)F)c3)cc2)ccn1,enzyme activity,inhibitor,,,0.3 µM,inhibition,16%
NS(=O)(=O)c1ccc(CNc2nc(Nc3cccc(CN4CCOCC4)c3)ncc2C2CC2)cc1,enzyme activity,inhibitor,radiometric,,1 µM,remaining activity,10%
COc1cc2ncnc(Nc3ccc(Oc4ccccc4)cc3C)c2cc1OC,enzyme activity,inhibitor,,,1 µM,inhibition,4%
Cc1nn(CC(F)(F)F)cc1Nc1ncc(C2CC2)c(NCCc2c[nH]cn2)n1,enzyme activity,inhibitor,radiometric,,1 µM,remaining activity,81%
CCN1CCN(Cc2ccc(NC(=O)c3ccc(C)c(Oc4ccnc5[nH]ccc45)c3)cc2C(F)(F)F)CC1,target engagement in cells,inhibitor,chemoproteomics,Huh-7,10 µM,inhibition,-24.4%
COc1cccc2c(NCc3ccccc3)nc(-n3c(N)nc4ccccc43)nc12,target engagement in cells,inhibitor,chemoproteomics,,20 mM,inhibition,-11.4%
CN1CCN(c2cnc3c(C4CCN(C(=O)c5ccc(OC(F)(F)F)cc5N)CC4)ncnc3c2)CC1,cell-free assay,,competition with immobilised ligand,,1 µM,remaining binding,61%
NS(=O)(=O)c1ccc(CNc2ccnc(Nc3cccc(CN4CCOCC4)c3)n2)cc1,enzyme activity,inhibitor,radiometric,,1 µM,remaining activity,33%
FC(F)(F)Oc1cccc(-c2cnc3ccc(-c4ccncc4)nn23)c1,enzyme activity,inhibitor,radiometric,,1 µM,activity vs control,92%
COc1cc(Nc2c(C#N)cnc3cc(OCCCN4CCN(C)CC4)c(OC)cc23)c(Cl)cc1Cl,cell-free assay,,,,0.5 µM,remaining signal,65.7%
Cc1ccc(Nc2nccc(N(C)c3ccc4c(C)n(C)nc4c3)n2)cc1S(N)(=O)=O,enzyme activity,inhibitor,,,10 µM,inhibition,46%
C[C@@H](c1cccc(C#N)c1)n1cc(Cl)cc(C(N)=O)c1=N,cell-free assay,,competition with immobilised ligand,,1 µM,remaining binding,89%
C=CC(=O)Nc1cc(Nc2nccc(Nc3cc(Cl)c(F)cc3C(C)(C)O)n2)c(OC)cc1N1CC[C@@H](N(C)C)C1,enzyme activity,inhibitor,,,1 µM,inhibition,1%
NS(=O)(=O)c1ccc(CNc2ccnc(Nc3cccc(NC(=O)N4CCCC4)c3)n2)cc1,enzyme activity,inhibitor,radiometric,,1 µM,remaining activity,68%
O=C(Nc1cccnn1)N1CC(C/C=C/c2cncc(Oc3ccc(C(F)(F)F)cn3)n2)C1,cell-free assay,,competition with immobilised ligand,,1 µM,remaining binding,72%
Cc1ccc(NC(=O)c2ccc(C)c(C(F)(F)F)c2)cc1C#Cc1nn(C2CCC(O)CC2)c2ncnc(N)c12 (stereo not drawn),cell-free assay,,,,10 µM,remaining signal,104%
CN1CCc2cc(Nc3ncc(C4CC4)c(NCCCNC(=O)C4CCC4)n3)ccc2C1,enzyme activity,inhibitor,radiometric,,1 µM,remaining activity,1%
Cc1cc(NC(=O)c2cccc3cc(-c4cccc5[nH]nc(N)c45)ccc23)ccc1F,enzyme activity,inhibitor,,,0.1 µM,activity vs control,109%
NS(=O)(=O)c1ccc(CNc2nc(Nc3cccc(NC(=O)N4CCCC4)c3)ncc2Br)cc1,enzyme activity,inhibitor,radiometric,,1 µM,remaining activity,1%
O=C(NCCCC1CCCCC1)c1ccc(CNC(=O)c2cnn(-c3ccccc3)c2C(F)(F)F)cc1,cell-free assay,,competition with immobilised ligand,,0.1 µM,remaining binding,100%
Cc1nn(CC(F)(F)F)cc1Nc1ncc(C2CC2)c(NCCCNC(=O)C2CCC2)n1,enzyme activity,inhibitor,radiometric,,1 µM,remaining activity,4%
CN(C)C1CCN(CC#Cc2nn(C3CCCC3)c3nc(NCc4ccccc4)ncc23)C1 (stereo not drawn),enzyme activity,inhibitor,FRET,,0.1 µM,inhibition,2%
CN1CC(Oc2cnc(C#N)cc2-c2ccn3nc(NC(=O)C4CC4)cc3c2)C1,enzyme activity,inhibitor,,,1 µM,inhibition,3%
CN([C@@H]1CCc2c(CC(=O)O)c3cc(S(C)(=O)=O)ccc3n2C1)S(=O)(=O)c1ccc(F)cc1,cell-free assay,,competition with immobilised ligand,,1 µM,remaining binding,97%
Cc1nn(CC(F)(F)F)cc1Nc1nccc(NCCc2cnc[nH]2)n1,enzyme activity,inhibitor,radiometric,,1 µM,remaining activity,87%
COCCOc1nc(-c2ccc(Cl)nc2)nc2c1CN(C(=O)c1ncn3ccccc13)CC2,cell-free assay,,competition with immobilised ligand,,0.1 µM,remaining binding,68%
CCN(CC)CCNC(=O)c1c(C)[nH]c(/C=C2\C(=O)Nc3ccc(F)cc32)c1C,enzyme activity,inhibitor,,,10 µM,inhibition,88%
CN(C)C(=O)Cn1cc(-c2nc(C3(c4ccc(-c5cnc(N)nc5)cc4)CC3)no2)cn1,cell-free assay,,competition with immobilised ligand,,1 µM,remaining binding,87%
N#CCCc1ccc2c(c1)-c1[nH]c3ccc([N+](=O)[O-])cc3c1CC(=O)N2,cell-free assay,,,,0.5 µM,remaining signal,83.7%
